The values below come from ChEMBL document CHEMBL4014308, “Amphiphilic Tobramycin-Lysine Conjugates Sensitize Multidrug Resistant Gram-Negative Bacteria to Rifampicin and Minocycline” (J Med Chem, 2017).

Calls of active or inactive are those of the source. The calls are words filed in the database; no cut-off is given here.

The subject of data set [1] is Pseudomonas aeruginosa. The data set can be described thus: Synergistic antibacterial activity against Pseudomonas aeruginosa PAO1 after 18 hrs in presence of rifampicin by checkerboard assay. Particulars: PAO1, 18 h. The class given is functional. In a few lines: (§1)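 Checkerboard in MHB: antibiotic diluted along one axis and adjuvant along the other (10 × 7 matrix). Inoculum was a 1:50 dilution in MHB of a 0.5 McFarland saline suspension; incubated 18 h at 37 °C. Each FIC = concentration in the no-growth well divided by the MIC alone; FIC index = sum of both FICs. ≤0.5 synergy, 0.5–4 no interaction, ≥4 antagonism.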

The next data set relates to Enterococcus faecium. Briefly: Antibacterial activity against Enterococcus faecium ATCC 27270 after 18 hrs by microtiter dilution assay. Type of data set: functional. The following applies: ATCC 27270, 18 h. In a few lines: (§2)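 Broth microdilution per CLSI. Overnight culture adjusted to 0.5 McFarland in saline, diluted 1:50 in Mueller-Hinton broth, and added to an equal volume of 2-fold serial compound dilutions in MHB. Incubated 18 h at 37 °C. MIC taken as the lowest concentration with no visible growth.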

Data set [2] deals with Acinetobacter baumannii. Briefly: Antibacterial activity against multidrug-resistant Acinetobacter baumannii AB027 after 18 hrs by microtiter dilution assay. Type of data set: functional. The following applies: AB027, 18 h. The method, boiled down:
(§3)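 Broth microdilution following CLSI guidelines. An overnight culture was adjusted to 0.5 McFarland in saline, then diluted 1:50 in Mueller-Hinton broth. This inoculum was added in equal volume to 2-fold serial dilutions of agent in MHB and incubated 18 h at 37 °C. MIC was the lowest concentration with no visible growth.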

In data set [3] the test system is Pseudomonas aeruginosa. Briefly: Potentiation of gentamicin-induced antibacterial activity against Pseudomonas aeruginosa PAO1 at 4 ug/ml after 18 hrs by checkerboard assay. The class given is functional. The method, boiled down:
(§4)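 Checkerboard in Mueller-Hinton broth: antibiotic serially diluted along one axis and adjuvant along the other (10 × 7 matrix). Inoculum from a 0.5 McFarland saline suspension diluted 1:50 in MHB; 18 h at 37 °C, then plate read. MIC is the lowest concentration with no growth. FIC of each agent is its concentration in a no-growth well divided by its MIC alone; FIC index is the sum of both. FIC index ≤0.5 counts as synergy.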

Data set [4] deals with Pseudomonas aeruginosa. Briefly: Synergistic antibacterial activity against Pseudomonas aeruginosa PAO1 after 18 hrs in presence of erythromycin by checkerboard assay. The class given is functional. The following applies: PAO1, 18 h. In a few lines: as §1
For data set [5], the system named is Pseudomonas aeruginosa. The data set can be described thus: Potentiation of erythromycin-induced antibacterial activity against Pseudomonas aeruginosa PAO1 at 4 ug/ml after 18 hrs by checkerboard assay. The class given is functional. In a few lines:
as §4

The test system of data set [6] is Pseudomonas aeruginosa. Briefly: Antibacterial activity against multidrug/extremely drug-resistant/colistin-susceptible Pseudomonas aeruginosa isolate P259-96918 after 18 hrs by microtiter dilution assay. Type of data set: functional. The following applies: isolate P259-96918, 18 h. The method, boiled down:
as §3

Data set [7] concerns Pseudomonas aeruginosa. The data set can be described thus: Potentiation of minocycline-induced antibacterial activity against Pseudomonas aeruginosa PAO1 after 25 serial passages at 0.125 times MIC by microtiter dilution assay. The class given is functional. In a few lines:
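Sequential passaging of wild-type PAO1 with single drugs or drug combinations. MIC was tested in MHB for 18 h. Cells from the well at half the MIC were adjusted to 0.5 McFarland in saline, diluted 1:50 in fresh MHB and used for the next MIC test. This was repeated for 25 passages, and the fold change in MIC was plotted against passage number.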

Data set [8] relates to Pseudomonas aeruginosa. Briefly: Bactericidal activity against Pseudomonas aeruginosa PAO1 at antibacterial MIC after 2 hrs. The class given is functional. In a few lines:
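Time-kill with P. aeruginosa PAO1. A 0.5 McFarland suspension was diluted 1:50 in LB broth and exposed to agent in PBS (pH 7.2) at 1/2×, 1×, 2× or 4× MIC at 37 °C for 6 h. Samples at 0, 10, 30, 60, 90, 120, 240 and 360 min were serially diluted in PBS, plated on LB agar, and colonies counted after 20 h at 37 °C.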

The subject of data set [9] is Acinetobacter baumannii. Briefly: Antibacterial activity against multidrug-resistant Acinetobacter baumannii AB030 after 18 hrs by microtiter dilution assay. Type of data set: functional. The following applies: AB030, 18 h. The method, boiled down:
as §3

The next data set concerns Enterobacter cloacae. Briefly: Potentiation of rifampicin-induced antibacterial activity against multidrug-resistant Enterobacter cloacae 117029 at 4 ug/ml after 18 hrs by checkerboard assay. Type of data set: functional. The method, boiled down:
as §4

Data set [10] concerns Pseudomonas aeruginosa. The data set can be described thus: Antibacterial activity against Pseudomonas aeruginosa ATCC 27853 after 18 hrs by microtiter dilution assay. Type of data set: functional. The following applies: ATCC 27853, 18 h. The method, boiled down:
as §2

Data set [11] relates to Pseudomonas aeruginosa. The data set can be described thus: Antibacterial activity against multidrug/extremely drug-resistant/colistin-susceptible Pseudomonas aeruginosa isolate 100036 after 18 hrs by microtiter dilution assay. Type of data set: functional. Particulars: isolate 100036, 18 h. In a few lines: as §3
A short description of data set [12]: Ratio of cytotoxic concentration against human DU145 cells to synergistic concentration for Pseudomonas aeruginosa PAO1 in presence of rifampicin.
In data set [13] the test system is Pseudomonas aeruginosa. Briefly: Potentiation of rifampicin-induced antibacterial activity against multidrug/extremely drug-resistant/colistin-susceptible Pseudomonas aeruginosa isolate 101885 at 4 ug/ml after 18 hrs by checkerboard assay. Type of data set: functional. The method, boiled down:
as §4

Another data set has as its system Escherichia coli. Briefly: Antibacterial activity against amikacin-resistant Escherichia coli isolate CAN-ICU 63074 after 18 hrs by microtiter dilution assay. Type of data set: functional. The following applies: isolate CAN-ICU 63074, 18 h. The method, boiled down:
as §3

Data set [14] relates to Pseudomonas aeruginosa. The data set can be described thus: Potentiation of amikacin-induced antibacterial activity against Pseudomonas aeruginosa PAO1 at 4 ug/ml after 18 hrs by checkerboard assay. The class given is functional. In a few lines:
as §4

Data set [15] is described as follows: Cytotoxicity against human DU145 cells assessed as cell viability at 20 uM after 48 hrs by MTS assay relative to control. The class given is cell-based, DU-145. The following applies: read-out: Activity. The method, boiled down:
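DU145 and JIMT-1 grown in DMEM with 10% FBS and penicillin/streptomycin at 37 °C, 5% CO2. 7500–9000 cells/well were seeded for 24 h, then treated at 2.5–30 µM (final) for 48 h. MTS reagent (20% v/v) added for 4 h and OD read at 490 nm after blank subtraction; viability expressed relative to vehicle control.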

The subject of data set [16] is Pseudomonas aeruginosa. Briefly: Potentiation of rifampicin-induced antibacterial activity against Pseudomonas aeruginosa PAO1 at 4 ug/ml after 18 hrs by checkerboard assay. Type of data set: functional. In a few lines: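 Checkerboard in MHB with a 10 × 7 matrix: antibiotic serially diluted along one axis, adjuvant along the other. Inoculum was a 1:50 dilution of a 0.5 McFarland suspension, incubated 18 h at 37 °C and read on a plate reader. Each FIC is the concentration in a no-growth well divided by the MIC alone; FIC index is their sum, with ≤0.5 taken as synergy.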

The test system of data set [17] is Pseudomonas aeruginosa. The data set can be described thus: Induction of outer membrane permeabilization in Pseudomonas aeruginosa PAO1 at 32 ug/ml after 30 mins by CFDASE staining based fluorescence assay. The class given is functional. The method, boiled down: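 Log-phase PAO1 washed in PBS, brought to OD600 0.5 and loaded with 100 µM CFDASE for 30 min at 37 °C, then washed. Cells were exposed to agent for 30 min at 37 °C and supernatant fluorescence read at 488/520 nm. Untreated cells were subtracted; 1% Triton X-100 served as positive control.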

Data set [18] deals with Pseudomonas aeruginosa. The data set can be described thus: Potentiation of rifampicin-induced antibacterial activity against multidrug/extremely drug-resistant/colistin-susceptible Pseudomonas aeruginosa isolate P262-101856 infected in Galleria mellonella assessed as host survival at 75 mg/kg after 24 hrs relative to control. Type of data set: functional. Particulars: isolate P262-101856, 24 h. The method, boiled down: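 Galleria mellonella larvae (about 250 mg, used within 7 days; 15 per group) were injected with 10 µL of XDR P. aeruginosa P262 at 1.0×10^3 CFU/mL. At 2 h they received a single 10 µL injection: monotherapy at 75 mg/kg, or combinations at 12.5+12.5 to 75+75 mg/kg. PBS vehicle served as control. Survival was scored over 24 h at 37 °C.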

With `Cl.Cl.Cl.Cl.Cl.Cl.Cl.NCCCC[C@H](N)C(=O)N(CCCCCCCCCCCCO[C@@H]1[C@@H](O[C@H]2O[C@H](CO)[C@@H](O)[C@H](N)[C@H]2O)[C@H](N)C[C@H](N)[C@H]1O[C@H]1O[C@H](CN)[C@@H](O)C[C@H]1N)Cc1c2ccccc2c(Cl)c2ccccc12`, the MIC with Pseudomonas aeruginosa [1] was 1 µg/mL; against Enterococcus faecium, 8 µg/mL; against Acinetobacter baumannii [2] it was 128 µg/mL; in the data set on Pseudomonas aeruginosa [4], 4 µg/mL; in the data set with Pseudomonas aeruginosa [6], 64 µg/mL; in the data set with Acinetobacter baumannii [9], 64 µg/mL. In addition, the values for the MIC in the data set with Pseudomonas aeruginosa [10], against Pseudomonas aeruginosa [11] and in the data set with Escherichia coli were 32 µg/mL, 32 µg/mL and 16 µg/mL, respectively. Also, the “fractional inhibitory concentration index (FICI)” value with Pseudomonas aeruginosa [3] worked out at 1.125; in the data set with Pseudomonas aeruginosa [5], 0.156; in the data set with Enterobacter cloacae it was 0.02; in the data set with Pseudomonas aeruginosa [13] it was 0.094; in the data set on Pseudomonas aeruginosa [14] it was 1.063; with Pseudomonas aeruginosa [16], 0.094. For the same compound, the result in the data set on Pseudomonas aeruginosa [7], in the data set on Pseudomonas aeruginosa [8] and in the data set on Pseudomonas aeruginosa [17] was Active. The Ratio in data set [12] is reported as 6. The viability at 48 h, 20 µM in data set [15] was above 50%. For the same compound, the survival at 75 mg/kg in the data set with Pseudomonas aeruginosa [18] was 77%.
